Only some compounds are listed: those with a hit (about 1.7% of all), similar ones and a draw of the others.
T cell modulator: T cell immune modulation candidate | 2C CD8+ T cell-vesicle binding, flow cytometry; stronger effect = lower value | response (vesicle binding), % at 7 µM | hit rate 0.068% among 330,000;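 active = response, share of CD8 T cells binding vesicles, and their 90th percentile fluorescence all below set limits, cut at about 80% in these data, passing the limit was not always enough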;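 note: values below 100% mean blocked vesicle binding to the CD8+ T cells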
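Assay system – 2C mouse CD8+ T cells · Also added – QL9-loaded Drosophila micro-vesicles · Timing – Cell–vesicle co-incubation 1.5 h at 37 °C, staining 20 min on ice · Signal – flow cytometry of vesicle-bound cells · Measure – percent CD8+ FL2 mean versus row control · Controls – Peptide-free naked vesicles (low) and QL9 vesicles with 0.7% DMSO vehicle (high)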
Myeloid diff MLP: myeloid differentiation induction | ER-HoxA9 myeloid progenitors, lysozyme-GFP differentiation, flow cytometry | calls only at 10 µM | hit rate 1% among 360,000 | AID 624256;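 active = normalized GFP-positive differentiation at or above the plate's own cutoff, the solvent-only control mean plus 3 SD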;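 note: cells exposed to compound for four days before flow analysis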
Vif imaging: HIV Vif inhibition | HEK293T cells, Vif self-association by quenched fluorescence, imaging, 24 h | inhibition, % at 7.49 µM | hit rate 0.35% among 340,000 | AID 602346; in the data active = inhibition above about 50%, passing the limit was not always enough
Pemphigus Ab inh: human desmoglein-3 autoantibody binding inhibition | P32926 | DSG3-coupled beads, scFv-anti-DSG3-GFP binding, flow cytometry; stronger effect = lower value | binding (percent of control), % at 10 µM | hit rate 0.48% among 310,000 | AID 588358;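 active = binding more than 3 SD below its plate's average and above zero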;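 note: hits lower antibody fragment binding to DSG3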
The depositor's hits bear a star.

How did COc1ccccc1NC(=O)c1ccc(-c2ccc(Br)cc2)o1 do in these assays?
T cell modulator: 367; Myeloid diff MLP: active; Pemphigus Ab inh: inconclusive

What do the screens show for `CCC(=O)n1nc(-c2ccc(Cl)cc2)nc1SC`?
T cell modulator: 332; Myeloid diff MLP: inactive; Vif imaging: 53*; Pemphigus Ab inh: 105

How did Cc1noc(C)c1S(=O)(=O)N(C)C[C@H]1OCc2cnnn2CCCC(=O)N([C@H](C)CO)C[C@H]1C do in these assays?
Myeloid diff MLP: inactive; Vif imaging: -10; Pemphigus Ab inh: 106

How did COc1ccc(NC(=O)Nc2ccc(O)c3ccccc23)cc1 do in these assays?
T cell modulator: 37*; Pemphigus Ab inh: 89

What do the screens show for `CCOC(=O)C1(Cc2ccccc2)CCN(Cc2cnn(C(C)C)c2)CC1`?
T cell modulator: 111; Myeloid diff MLP: inactive; Vif imaging: 6; Pemphigus Ab inh: 105

How did Nc1ccc2nc(SCC(=O)c3ccccc3)sc2c1 do in these assays?
T cell modulator: 252; Myeloid diff MLP: inactive; Vif imaging: -6; Pemphigus Ab inh: 92*

How did CSc1nsc(/C=C/Nc2ccc(F)cc2F)c1C#N do in these assays?
T cell modulator: 180; Myeloid diff MLP: active; Vif imaging: inconclusive; Pemphigus Ab inh: 79

How did Nc1ccc(-n2cnc3cc([N+](=O)[O-])ccc32)cc1 do in these assays?
T cell modulator: 231; Myeloid diff MLP: active; Vif imaging: -2; Pemphigus Ab inh: 103

What do the screens show for `Cc1ccccc1NC(=O)COC(=O)c1ccc(S(C)(=O)=O)c([N+](=O)[O-])c1`?
T cell modulator: 250; Myeloid diff MLP: inactive; Vif imaging: 1; Pemphigus Ab inh: 96

How did Cc1cc(C)nc(-n2nc(C)cc2NC(=O)CN2CCc3ccccc3C2)n1 do in these assays?
T cell modulator: 254; Myeloid diff MLP: active; Vif imaging: -5; Pemphigus Ab inh: 98

What do the screens show for `N#Cc1ccc(NC(=O)COC(=O)C2Cc3ccccc3CN2C(=O)c2ccccc2)cc1` (stereo unspecified)?
T cell modulator: 93; Myeloid diff MLP: active; Vif imaging: -8; Pemphigus Ab inh: 107

What do the screens show for `CCc1ccc(N2CC(C(=O)OCC(=O)N(CC)c3c(N)n(Cc4ccccc4)c(=O)[nH]c3=O)CC2=O)cc1` (stereo unspecified)?
Myeloid diff MLP: inactive; Vif imaging: 8; Pemphigus Ab inh: 95

What do the screens show for `CCC(=O)OCc1c(C(F)(F)F)nn(C)c1Sc1ccc(F)cc1`?
T cell modulator: 501; Myeloid diff MLP: active; Vif imaging: 2

What do the screens show for `COc1cc2[nH]c(=S)nc(NCc3ccccc3)c2cc1OC`?
T cell modulator: 159; Myeloid diff MLP: inactive; Vif imaging: -1; Pemphigus Ab inh: 99

Results for COc1ccc(NS(=O)(=O)c2cc(C(=O)NNC(=O)c3ccncc3)ccc2OC)c(OC)c1 ?
T cell modulator: 403; Myeloid diff MLP: inactive; Vif imaging: 7

How did Cc1cc2nc(Cl)c(Cl)nc2cc1C do in these assays?
T cell modulator: 241; Myeloid diff MLP: inactive; Vif imaging: 67*; Pemphigus Ab inh: 104

What do the screens show for `COC(=O)[C@]1(Cc2ccccc2)N[C@H](CN(C)C(=O)Nc2ccc(OC)cc2)[C@@H]2C(=O)N(Cc3ccccc3)C(=O)[C@@H]21`?
T cell modulator: 214; Myeloid diff MLP: inactive; Vif imaging: -24; Pemphigus Ab inh: 110

Results for Cc1ccc(Nc2nc(N)nc(COC(=O)C3=COCCO3)n2)cc1 ?
T cell modulator: 276; Myeloid diff MLP: inactive; Vif imaging: 7; Pemphigus Ab inh: 102

How did COc1ccc(C(=O)N/N=C/c2sc(N3CCOCC3)nc2-c2ccccc2)cc1OC do in these assays?
T cell modulator: 322; Myeloid diff MLP: inactive; Vif imaging: -4; Pemphigus Ab inh: 102

How did COc1cccc(-c2nc3nc(C)cc(C)n3c2NCc2ccccc2)c1 do in these assays?
Myeloid diff MLP: inactive

How did Cc1cccc(NS(=O)(=O)c2cccc(C(=O)NCC(C)(C)N3CCOCC3)c2)c1 do in these assays?
T cell modulator: 264; Myeloid diff MLP: active; Pemphigus Ab inh: 102

What do the screens show for `CCN1C[C@@H]2[C@@H]3C(=O)N(Cc4ccccc4)C(=O)[C@@H]3[C@](CC)(C1=O)N2C(=O)c1ccc(C(F)(F)F)cc1`?
T cell modulator: 249; Myeloid diff MLP: inactive; Vif imaging: -5; Pemphigus Ab inh: 105

Results for O=C1c2ccccc2C(=O)c2cc(N3CCCCC3)ccc21 ?
Myeloid diff MLP: active; Vif imaging: -6; Pemphigus Ab inh: 162

Results for CC(=O)Oc1c(C)c(C)c2c(c1C)CC[C@@](C)(CCC[C@H](C)CCC[C@H](C)CCCC(C)C)O2 ?
T cell modulator: 879; Myeloid diff MLP: active; Vif imaging: -7; Pemphigus Ab inh: 101

Results for COc1cccc(/C=N/NC(=O)CC(=O)NCCc2ccccc2)c1OC ?
T cell modulator: 260; Myeloid diff MLP: inactive; Vif imaging: 3

How did CCOC(=O)C1(Cc2cccc(Cl)c2)CCCN(C(=O)c2ccc(C)nc2)C1 (stereo unspecified) do in these assays?
T cell modulator: 211; Myeloid diff MLP: inactive; Vif imaging: -6; Pemphigus Ab inh: 67*

Results for O=C(NCc1ccc(OC(F)(F)F)cc1)c1cccc2c1C(=O)c1ccc(N3CCCC3)cc1S2(=O)=O ?
T cell modulator: 276; Myeloid diff MLP: active; Vif imaging: 0; Pemphigus Ab inh: 140

What do the screens show for `C=CCSc1ncnc2c1oc1nc3c(cc12)COC(C)(C)C3`?
T cell modulator: 564; Myeloid diff MLP: inactive; Vif imaging: -2; Pemphigus Ab inh: 107

How did COc1cc2nc(N(CCCN(C)C)C(=O)c3ccc(S(=O)(=O)N4CCc5ccccc54)cc3)sc2cc1OC do in these assays?
T cell modulator: 87; Myeloid diff MLP: inactive; Vif imaging: 50*; Pemphigus Ab inh: 108

How did Cc1occc1C(=O)NCCCCc1ccccc1 do in these assays?
T cell modulator: 481; Myeloid diff MLP: inactive; Vif imaging: 4; Pemphigus Ab inh: 98

How did O=C(/C=C/c1ccco1)Nc1nnc(-c2ccco2)s1 do in these assays?
T cell modulator: 337; Myeloid diff MLP: active; Vif imaging: 0; Pemphigus Ab inh: 98

What do the screens show for `CN(C)S(=O)(=O)c1ccc(C(=O)Nc2nc(-c3ccccc3)c(C(=O)c3ccccc3)s2)cc1`?
T cell modulator: 231; Myeloid diff MLP: inactive; Vif imaging: -12; Pemphigus Ab inh: 108

How did CC1(C(=O)NC2CCCC2)CCC(=O)N1CCOc1ccccc1 (stereo unspecified) do in these assays?
Myeloid diff MLP: inactive

How did Fc1ccc(-c2cn(-c3ccccc3)c3[n+]2CCS3)cc1 do in these assays?
T cell modulator: 370; Myeloid diff MLP: active; Vif imaging: 1; Pemphigus Ab inh: 115

How did COc1ccc(CN2C(=O)c3ccccc3C2=O)cc1 do in these assays?
T cell modulator: 202; Myeloid diff MLP: inactive; Vif imaging: 62*; Pemphigus Ab inh: 120

Results for Cc1cccc(C(=O)NCCC(=O)NCc2ccccc2F)c1 ?
T cell modulator: 374; Myeloid diff MLP: inactive; Vif imaging: 13; Pemphigus Ab inh: 104

Results for O=C(c1cscn1)N1CCCC(N2CCN(c3ccc(F)cc3)CC2)C1 (stereo unspecified) ?
T cell modulator: 281; Myeloid diff MLP: inactive; Pemphigus Ab inh: 105
